Bioassay records (PubChem BioAssay)
This is one part of a sample in which hits are shown more often than they occur.
Insulin prom act: TRM-6 insulin promoter activation. TRM-6 cells, insulin promoter eGFP reporter, imaging; plate-scaled: unstimulated 0, stimulated control 100. activation, % at 2 µM. 0.81% of 130,000 active. AID 1296;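 active = activation at 2 µM above a set limit, confirmed on inspection of the cell images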;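 note: share of cells whose green reporter signal exceeds an intensity cutoff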
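material = TRM-6 human fetal islet cells, insulin promoter–eGFP reporter | input = 1,000 TRM-6 cells seeded per well | benchmarks = stimulated versus unstimulated wells as plate controls | measured by = automated fluorescence imaging of paraformaldehyde-fixed, Hoechst-counterstained cells, green channel | schedule = compound exposure 48 h, 37 °C | reagent = tamoxifen at 0.75 µM added at seeding for reporter induction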
* hit, by the source's call; [ ] = dose if it differs, or a comment.

`Cc1c(/C=N/NC(=O)c2cc(=O)[nH]c(=O)[nH]2)c2ccccn2c1C(=O)c1ccccc1` gave Insulin prom act 5.
CC[N+]1=C(C)C(C)(C)c2cc(C)ccc21 was read as Insulin prom act 488*.
Screening COc1ccc(/C=C/c2ccc(=O)n(Cc3ccccc3)n2)cc1 returned Insulin prom act 8.
CC(CCc1ccccc1)NS(=O)(=O)c1ccccc1 (stereo not drawn) was read as Insulin prom act -3.
Screening FC(F)(F)c1cccc(N2CCN(CC3CC4C=CC3C4)CC2)c1 (stereo not drawn) returned Insulin prom act -8.
C=CCn1c(CCNC(=O)c2cccs2)nnc1SCC(=O)c1ccc(Br)cc1 was read as Insulin prom act -7.
COc1ccccc1C(C)NC(=O)CCOc1cccc(C)c1 (stereo not drawn) was read as Insulin prom act -8.
`Cc1ccn2c(c1)nc(=S)n2C(=O)c1ccco1` gave Insulin prom act 0.
`CCCCn1c(/N=C/c2ccc3c(c2)OCO3)nc2ccccc21` gave Insulin prom act 81*.
Screening C=CCNc1nc(NCCN2CCOCC2)nc(N2CCOCC2)n1 returned Insulin prom act 493*.
`CCN(CC)C(=O)c1cnn(-c2ccccc2)c1NC(=O)c1ccccc1F` gave Insulin prom act 5.
COc1ccc(-c2nc(CSCC(=O)NC3CCCc4ccccc43)c(C)o2)cc1 (stereo not drawn) was read as Insulin prom act 392.
`CC(C)NC(=O)/C=C/C(=O)O` gave Insulin prom act -7.
CCN(CC)c1ccc2cc(-c3nc(-c4ccc(OC)cc4)cs3)c(=O)oc2c1 was read as Insulin prom act 223*[fluoresces].
COc1ccccc1N1CCN(c2ccc(Cl)nn2)CC1 was read as Insulin prom act -7.
Cc1cc(C)nc(SCC(=O)Nc2ccc(N3CCOCC3)cc2)n1 was read as Insulin prom act -10.
`CC(=O)c1ccc(NC(=O)CN2C(=O)CCC2=O)cc1` gave Insulin prom act -7.
CCn1c(Cc2ccccc2)nnc1SCC(=O)Nc1ccccc1N1CCOCC1 was read as Insulin prom act 188.
`CCC(=O)Nc1ccc(C(=O)N/N=C/c2cc(Br)c(OC)cc2OC)cc1` gave Insulin prom act -6.
For O=C(CCCN1C(=O)c2ccccc2C1=O)NCc1cccnc1 the results were Insulin prom act 473*.
Screening COc1ccccc1NC(=O)C1=C(C)Nc2nnnn2C1c1ccncc1 (stereo not drawn) returned Insulin prom act -8.
Screening COc1cccc(N2CCN(CC(=O)NC(=O)NCc3ccco3)CC2)c1 returned Insulin prom act -8.
For CN(C)c1ccc(/C=C2\CCC/C(=C\c3ccccc3)C2=O)cc1 the results were Insulin prom act 120.
`O=C(CNC(=O)C12CC3CC(CC(C3)C1)C2)N1CCN(S(=O)(=O)c2cccs2)CC1` gave Insulin prom act -8.
CCN(CC(=O)NCCc1ccccc1)S(=O)(=O)c1ccc(Br)cc1 was read as Insulin prom act 4.
`O=C(CN1C(=O)NC2(CCCCC2)C1=O)NC1CCCc2ccccc21` (stereo not drawn) gave Insulin prom act -3.
For COCCNC(=O)CN(C(=O)CCC(=O)Nc1ccccn1)c1ccccc1F the results were Insulin prom act 7.
For CCOC(=O)Cn1c(=O)sc2ccccc21 the results were Insulin prom act 0.
O=S(=O)(NCc1cccnc1)c1ccc(Cl)c(Cl)c1 was read as Insulin prom act -9.
Screening c1ccc(-n2nnnc2OCCOc2nnnn2-c2ccccc2)cc1 returned Insulin prom act 154.
Screening CC1CN(S(=O)(=O)c2cccc(C(=O)Nc3ccc4c(c3)CCC4)c2)CC(C)O1 (stereo not drawn) returned Insulin prom act -2.
Cc1cc(C)cc(Nc2c(F)c(F)c(F)c(F)c2C(=O)O)c1 was read as Insulin prom act 8.
For Cc1cc(C)c(-c2csc(Cc3nc(-c4cc5ccccc5oc4=O)cs3)n2)cc1C the results were Insulin prom act 7.
Screening CCN1CCCc2cc(CN(CCN3CCOCC3)C(=S)Nc3ccc(OC)c(OC)c3)ccc21 returned Insulin prom act 425*.
Screening COc1cc(NC(=O)Cc2ccccc2OC)cc(OC)c1 returned Insulin prom act 435*.
For COc1ccc(NC(=O)CN(c2cccc(C(F)(F)F)c2)S(C)(=O)=O)cc1OC the results were Insulin prom act 7.
For Cc1nn(-c2ccccc2)cc1C(=S)Nc1ccccc1 the results were Insulin prom act -7.
For CCN(CC)S(=O)(=O)c1cccc(C(=O)N2CC(O)CC2C(=O)O)c1 (stereo not drawn) the results were Insulin prom act 443*.
O=C(NCc1cccnc1)/C(=C\c1ccc(-c2ccc(Br)cc2)o1)S(=O)(=O)c1ccccc1 was read as Insulin prom act -4.
